Test [1] addresses Delta-type opioid receptor (Rattus norvegicus, UniProt P33533). In words: Binding affinity for Opioid receptor delta 1 as inhibition of [3H]DADAL binding to rat brain membranes. It counts as cell membranes, Membrane. Summed up: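 Rat brain membranes labelled with [³H]DADLE at 1.7-2.5 nM. Incubation 3-4 h at 25 °C in Tris-HCl pH 7.4 with 100 mM choline chloride, 3 mM MnCl₂, protease inhibitor cocktail and 100 nM DAMGO to block μ sites. Nonspecific binding defined with 20 μM levallorphan. Nine test concentrations, run twice. IC50 reported.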

For a further test, the species on record is Cavia porcellus. In words: Binding affinity ratio of kappa opioid receptor (guinea pig brain membranes) with respect to delta opioid receptor( rat brain membranes). It counts as cell membranes. To be noted: Membrane. The essentials: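 Ratio of IC50 from [³H]U69,593 binding to μ/δ-depleted guinea pig brain membranes over IC50 from [³H]DADLE binding to rat brain membranes (μ sites blocked with 100 nM DAMGO). Both assays run at 25 °C in Tris-HCl pH 7.4, nine concentrations, run twice.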

For test [2], the target named is Kappa-type opioid receptor (Cavia porcellus, UniProt P41144). The test can be described thus: Binding affinity for Opioid receptor kappa 1 by the inhibition of binding of [3H]U-69593 in guinea pig brain membranes. It counts as cell membranes. The essentials: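 Guinea pig brain membranes, first depleted of μ and δ sites by pretreatment with irreversible ligands BIT and FIT. Nonspecific binding from 1 μM U69,593. Nine concentrations, run twice. IC50 reported.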

The target of test [3] is Opioid receptors; mu & delta (Rattus norvegicus) (UniProt P33533+P33535). The test can be described thus: Binding affinity ratio on mu opioid receptor( rat brain membranes) with respect to delta opioid receptor (rat brain membranes). Summed up: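 Ratio of IC50 from [³H]DAMGO binding to rat brain membranes over IC50 from [³H]DADLE binding to rat brain membranes (μ sites blocked with 100 nM DAMGO). Both assays run at 25 °C in Tris-HCl pH 7.4, nine concentrations, run twice.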

A further test has as its target Mu-type opioid receptor (Rattus norvegicus, UniProt P33535). In words: Binding affinity for Opioid receptor mu 1 by the inhibition of binding of [3H]DAMGO in rat brain membranes. It counts as cell membranes. Summed up:
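Rat brain membranes with [³H]DAMGO at 1-3 nM, incubated 4 h at 25 °C in 50 mM Tris-HCl pH 7.4 plus protease inhibitor cocktail. Nonspecific binding measured with 20 μM levallorphan. Radioligand displaced by nine drug concentrations, in two runs. Drugs diluted in 10 mM Tris-HCl pH 7.4 containing 1 mg/mL BSA. IC50 reported.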

Mu-type opioid receptor, sequence (P33535 whole entry): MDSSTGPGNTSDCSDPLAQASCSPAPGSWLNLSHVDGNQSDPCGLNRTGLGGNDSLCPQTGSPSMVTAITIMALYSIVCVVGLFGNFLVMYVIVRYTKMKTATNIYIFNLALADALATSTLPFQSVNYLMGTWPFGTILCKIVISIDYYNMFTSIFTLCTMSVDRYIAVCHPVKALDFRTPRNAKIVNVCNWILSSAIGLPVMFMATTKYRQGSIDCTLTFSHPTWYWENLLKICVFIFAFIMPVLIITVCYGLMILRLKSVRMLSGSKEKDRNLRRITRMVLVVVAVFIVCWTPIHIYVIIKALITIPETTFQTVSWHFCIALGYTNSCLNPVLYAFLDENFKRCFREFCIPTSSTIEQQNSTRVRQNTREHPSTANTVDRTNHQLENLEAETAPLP
Delta-type opioid receptor, sequence (P33533 whole entry): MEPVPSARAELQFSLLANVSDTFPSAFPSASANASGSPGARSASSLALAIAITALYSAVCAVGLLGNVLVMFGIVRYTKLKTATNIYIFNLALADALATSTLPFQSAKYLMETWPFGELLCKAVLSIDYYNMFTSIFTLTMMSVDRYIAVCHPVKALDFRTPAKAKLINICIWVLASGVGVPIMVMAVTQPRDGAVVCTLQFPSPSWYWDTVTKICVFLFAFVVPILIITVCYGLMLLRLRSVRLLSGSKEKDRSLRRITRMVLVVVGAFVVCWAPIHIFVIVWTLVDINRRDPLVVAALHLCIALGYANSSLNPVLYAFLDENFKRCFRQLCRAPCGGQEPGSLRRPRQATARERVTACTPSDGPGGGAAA
Opioid receptors; mu & delta (Rattus norvegicus), sequence (P33533 whole entry, looked up): as the sequence (P33533 whole entry) above
Opioid receptors; mu & delta (Rattus norvegicus), sequence (P33535 whole entry, looked up): as the sequence (P33535 whole entry) above
Kappa-type opioid receptor, sequence (P41144 whole entry): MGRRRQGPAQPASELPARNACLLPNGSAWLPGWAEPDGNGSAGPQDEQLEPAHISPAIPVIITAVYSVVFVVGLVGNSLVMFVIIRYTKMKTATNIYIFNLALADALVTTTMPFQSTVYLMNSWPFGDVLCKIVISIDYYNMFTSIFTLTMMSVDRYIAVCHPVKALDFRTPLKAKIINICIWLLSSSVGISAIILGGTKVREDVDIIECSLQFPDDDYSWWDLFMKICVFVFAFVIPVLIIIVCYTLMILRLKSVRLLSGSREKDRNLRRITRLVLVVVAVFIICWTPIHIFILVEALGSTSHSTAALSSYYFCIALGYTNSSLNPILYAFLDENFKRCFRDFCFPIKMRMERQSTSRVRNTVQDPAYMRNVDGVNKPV

For the compound `C=CCN1C[C@H](C)N([C@H](c2ccc(C(=O)NCC)cc2)c2cccc(OC)c2)C[C@H]1C`, the concentration for half-maximal inhibition (IC50) in test [1] turned out to be 150 nM; in test [2], 345 nM; on Mu-type opioid receptor it was 242 nM. Besides, the results for the Ratio (in the test filed under Cavia porcellus; in test [3]) were 2.3 and 1.6, respectively.

One may read the IC50 as the midpoint of a concentration-inhibition curve.

The values are drawn from ChEMBL document CHEMBL1130143, “Probes for narcotic receptor-mediated phenomena. 25. Synthesis and evaluation of N-alkyl-substituted (alpha-piperazinylbenzyl)benzamides as novel, highly selective delta opioid receptor agonists” (J Med Chem, 1997).
